Source: PMC3558928 (Chemistry & biology, 2013)

Tests used:
[1] = system: PSNF5 cells; experiment: WST-1 proliferation assay, PSNF5; format: cell-based, human; conditions: PSNF5 (BLM+); 24–72 hours
[2] = system: PSNF5 cells; experiment: γ-H2AX focus formation after mitomycin C, PSNF5; format: cell-based, human; conditions: ML216 and MMC versus MMC alone, p<0.05
[3] = system: PSNG13 cells; experiment: γ-H2AX focus formation after mitomycin C, PSNG13; format: cell-based, human; conditions: with or without MMC, p>0.05
[4] = target: T1, BLM (Homo sapiens, UniProt P54132); experiment: Electrophoretic mobility shift assay; format: binding; conditions: ssDNA or forked duplex; increasing concentrations
T1 sequence (P54132 whole entry): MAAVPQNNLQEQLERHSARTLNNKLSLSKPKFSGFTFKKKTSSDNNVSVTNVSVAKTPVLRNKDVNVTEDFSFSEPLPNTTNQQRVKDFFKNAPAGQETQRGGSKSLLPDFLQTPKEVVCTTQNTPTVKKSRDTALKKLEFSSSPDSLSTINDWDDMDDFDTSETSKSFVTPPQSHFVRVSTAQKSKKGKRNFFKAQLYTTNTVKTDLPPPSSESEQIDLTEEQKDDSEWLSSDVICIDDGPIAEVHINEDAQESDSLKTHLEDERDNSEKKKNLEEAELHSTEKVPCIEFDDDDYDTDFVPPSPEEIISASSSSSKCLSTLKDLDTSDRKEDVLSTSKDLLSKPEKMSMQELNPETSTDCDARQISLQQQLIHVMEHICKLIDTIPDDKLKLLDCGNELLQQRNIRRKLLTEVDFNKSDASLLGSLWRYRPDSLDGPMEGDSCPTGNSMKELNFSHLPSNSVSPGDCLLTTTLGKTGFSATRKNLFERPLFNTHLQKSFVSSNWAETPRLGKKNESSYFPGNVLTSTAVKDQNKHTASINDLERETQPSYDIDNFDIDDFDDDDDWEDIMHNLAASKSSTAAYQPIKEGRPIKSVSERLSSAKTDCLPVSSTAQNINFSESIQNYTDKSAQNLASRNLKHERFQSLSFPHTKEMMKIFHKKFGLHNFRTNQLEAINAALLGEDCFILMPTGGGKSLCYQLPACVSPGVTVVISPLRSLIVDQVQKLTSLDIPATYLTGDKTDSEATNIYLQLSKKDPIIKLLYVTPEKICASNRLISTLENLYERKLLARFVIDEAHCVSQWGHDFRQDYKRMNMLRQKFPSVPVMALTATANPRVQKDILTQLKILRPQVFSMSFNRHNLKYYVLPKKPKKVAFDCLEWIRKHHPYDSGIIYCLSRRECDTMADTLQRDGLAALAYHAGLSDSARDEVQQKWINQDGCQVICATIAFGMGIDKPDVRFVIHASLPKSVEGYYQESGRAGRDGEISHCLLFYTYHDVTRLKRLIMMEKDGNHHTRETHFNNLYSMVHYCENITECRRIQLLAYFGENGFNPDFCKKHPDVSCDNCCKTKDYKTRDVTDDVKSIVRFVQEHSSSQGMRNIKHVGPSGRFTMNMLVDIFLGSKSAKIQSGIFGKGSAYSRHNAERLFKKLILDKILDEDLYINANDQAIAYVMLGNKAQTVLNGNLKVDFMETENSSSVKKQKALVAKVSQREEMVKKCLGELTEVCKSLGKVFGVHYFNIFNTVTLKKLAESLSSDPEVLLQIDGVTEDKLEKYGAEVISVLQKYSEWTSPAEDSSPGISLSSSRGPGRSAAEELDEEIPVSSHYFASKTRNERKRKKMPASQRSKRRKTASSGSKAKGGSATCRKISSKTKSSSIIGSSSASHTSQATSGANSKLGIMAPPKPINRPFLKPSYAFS

[5] = system: WRN^+ and WRN^− cells; experiment: Proliferation of WRN+ and WRN− fibroblasts; format: cell-based, human
[6] = target: RecQ5 (Homo sapiens, UniProt O94762); experiment: Gel-based DNA unwinding assay, RECQ5; format: biochemical
RecQ5, sequence (O94762 whole entry): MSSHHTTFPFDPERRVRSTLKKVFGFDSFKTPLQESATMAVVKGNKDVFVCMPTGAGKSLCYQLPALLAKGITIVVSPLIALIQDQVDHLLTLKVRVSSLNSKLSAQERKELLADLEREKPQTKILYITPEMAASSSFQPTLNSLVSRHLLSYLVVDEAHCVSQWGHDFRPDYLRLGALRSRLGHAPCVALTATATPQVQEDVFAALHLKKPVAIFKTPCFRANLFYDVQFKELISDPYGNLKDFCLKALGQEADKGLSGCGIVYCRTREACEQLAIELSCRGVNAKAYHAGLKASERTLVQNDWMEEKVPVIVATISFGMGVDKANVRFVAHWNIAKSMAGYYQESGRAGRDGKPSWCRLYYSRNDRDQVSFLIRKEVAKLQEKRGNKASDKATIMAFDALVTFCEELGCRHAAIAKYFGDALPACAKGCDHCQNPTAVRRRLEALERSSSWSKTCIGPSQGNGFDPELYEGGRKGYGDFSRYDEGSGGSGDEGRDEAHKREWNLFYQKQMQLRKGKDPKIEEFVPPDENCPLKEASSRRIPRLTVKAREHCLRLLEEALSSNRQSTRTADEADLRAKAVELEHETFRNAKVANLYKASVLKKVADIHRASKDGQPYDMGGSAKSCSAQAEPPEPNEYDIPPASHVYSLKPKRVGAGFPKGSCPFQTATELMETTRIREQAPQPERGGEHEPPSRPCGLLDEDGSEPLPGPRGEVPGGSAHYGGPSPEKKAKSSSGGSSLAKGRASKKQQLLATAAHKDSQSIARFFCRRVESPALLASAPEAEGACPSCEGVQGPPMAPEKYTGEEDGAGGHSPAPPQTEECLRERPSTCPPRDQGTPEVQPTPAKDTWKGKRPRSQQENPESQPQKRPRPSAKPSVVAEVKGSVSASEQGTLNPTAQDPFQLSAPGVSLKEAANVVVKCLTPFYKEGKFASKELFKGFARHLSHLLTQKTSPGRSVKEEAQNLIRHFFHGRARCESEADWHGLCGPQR

[7] = system: PSNG13 cells; experiment: Sister chromatid exchange; format: cell-based, human
Outline: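 Stable transfectants of SV40-transformed Bloom syndrome fibroblast line GM08505 were used: PSNF5 (Flag-BLM) and PSNG13 (empty vector). Cells were left untreated or exposed to test compound, with exposures in the 24–72 hr range. Sister chromatid exchanges were scored as frequency per chromosome and number per chromosome.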

[8] = target: WRN^short (WRN^500–946) (Homo sapiens, UniProt Q14191); experiment: Gel-based DNA unwinding assay, truncated WRN; format: biochemical
WRN^short (WRN^500–946), sequence (Q14191 500-946): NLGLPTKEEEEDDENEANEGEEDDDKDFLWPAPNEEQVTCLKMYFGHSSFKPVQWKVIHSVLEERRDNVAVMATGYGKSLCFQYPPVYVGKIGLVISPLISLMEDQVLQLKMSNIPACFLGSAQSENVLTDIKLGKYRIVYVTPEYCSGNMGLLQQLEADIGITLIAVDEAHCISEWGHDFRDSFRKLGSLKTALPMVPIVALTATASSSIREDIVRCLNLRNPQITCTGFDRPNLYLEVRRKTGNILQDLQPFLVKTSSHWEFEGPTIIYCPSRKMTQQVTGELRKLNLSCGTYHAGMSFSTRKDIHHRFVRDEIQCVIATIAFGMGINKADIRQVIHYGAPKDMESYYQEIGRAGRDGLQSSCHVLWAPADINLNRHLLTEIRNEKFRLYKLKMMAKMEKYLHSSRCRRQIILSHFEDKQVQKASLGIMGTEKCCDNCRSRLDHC

[9] = system: human cells; experiment: Cell cycle checkpoint responses in cells; format: cell-based; conditions: 50µM, 24 hours; data not shown
[10] = system: PSNF5 cells; experiment: Sister chromatid exchange; format: cell-based, human
[11] = system: PSNG13 cells; experiment: WST-1 proliferation assay, PSNG13; format: cell-based, human; conditions: PSNG13 (BLM−); 24–72 hours
[12] = target: T2, RecQ1 (Homo sapiens, UniProt P46063); experiment: Gel-based DNA unwinding assay, RECQ1; format: biochemical
T2 sequence (P46063 1-649): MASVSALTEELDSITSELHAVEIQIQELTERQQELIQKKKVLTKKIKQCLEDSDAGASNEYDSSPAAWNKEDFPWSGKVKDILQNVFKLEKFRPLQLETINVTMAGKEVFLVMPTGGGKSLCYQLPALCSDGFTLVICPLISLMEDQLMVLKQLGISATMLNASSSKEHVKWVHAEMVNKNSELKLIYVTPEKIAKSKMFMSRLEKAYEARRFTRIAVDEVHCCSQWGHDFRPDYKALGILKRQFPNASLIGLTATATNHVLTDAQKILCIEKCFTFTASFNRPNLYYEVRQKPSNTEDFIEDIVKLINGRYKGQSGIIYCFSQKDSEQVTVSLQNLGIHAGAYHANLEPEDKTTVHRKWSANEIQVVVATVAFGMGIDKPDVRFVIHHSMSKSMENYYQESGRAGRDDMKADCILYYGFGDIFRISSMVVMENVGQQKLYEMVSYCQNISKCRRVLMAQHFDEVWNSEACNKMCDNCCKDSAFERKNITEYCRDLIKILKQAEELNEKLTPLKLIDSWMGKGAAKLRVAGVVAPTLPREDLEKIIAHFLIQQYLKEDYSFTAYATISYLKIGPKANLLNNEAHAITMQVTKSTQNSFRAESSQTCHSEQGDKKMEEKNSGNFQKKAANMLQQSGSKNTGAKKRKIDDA

[13] = target: T1, BLM; experiment: BLM disruption of D-loop, Holliday junction and G-quadruplex substrates; format: biochemical
[14] = system: PSNF5 cells; experiment: Clonogenic survival, sensitization to aphidicolin, PSNF5; format: cell-based, human; conditions: ML216 24 hours before aphidicolin, p<0.01
Outline: (§1)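 Isogenic SV40-transformed Bloom syndrome fibroblasts (GM08505 background): PSNF5 stably expresses Flag-tagged BLM, PSNG13 carries empty vector. Cells were exposed to test compound for 24 hr, then aphidicolin was added at graded concentrations for a further 24 hr. Cells were washed and grown in drug-free medium for up to 12 days to form colonies. Survival curves come from three independent experiments (mean, SD).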

[15] = target: T1, BLM; experiment: Fluorescence polarization assay of BLM binding to TAMRA-labeled oligonucleotide; conditions: dilution series; no nucleotide, ADP or ATP
[16] = target: E. coli UvrD helicase (Escherichia coli, UniProt P03018); experiment: Gel-based DNA unwinding assay, UvrD; format: biochemical
E. coli UvrD helicase, sequence (P03018 whole entry): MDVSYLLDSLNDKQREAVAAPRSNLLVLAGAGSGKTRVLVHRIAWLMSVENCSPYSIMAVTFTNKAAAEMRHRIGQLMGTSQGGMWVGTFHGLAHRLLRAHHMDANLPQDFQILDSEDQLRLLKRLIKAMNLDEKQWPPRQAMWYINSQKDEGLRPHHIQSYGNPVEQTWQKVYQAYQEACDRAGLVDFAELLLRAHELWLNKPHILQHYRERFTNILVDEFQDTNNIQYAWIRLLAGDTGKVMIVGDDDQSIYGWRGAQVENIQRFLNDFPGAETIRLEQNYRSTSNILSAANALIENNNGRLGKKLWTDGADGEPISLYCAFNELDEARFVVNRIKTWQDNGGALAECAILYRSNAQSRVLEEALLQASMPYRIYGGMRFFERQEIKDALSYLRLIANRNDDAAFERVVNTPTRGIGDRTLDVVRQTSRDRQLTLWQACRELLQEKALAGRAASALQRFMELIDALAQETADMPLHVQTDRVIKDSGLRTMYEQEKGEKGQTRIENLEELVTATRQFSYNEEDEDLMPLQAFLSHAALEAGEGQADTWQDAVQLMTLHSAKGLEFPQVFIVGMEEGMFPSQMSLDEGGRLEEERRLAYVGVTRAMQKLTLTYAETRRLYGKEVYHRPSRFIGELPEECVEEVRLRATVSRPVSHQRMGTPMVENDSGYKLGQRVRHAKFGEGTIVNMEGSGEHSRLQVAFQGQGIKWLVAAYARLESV

[17] = target: WRN^long (full length WRN) (Homo sapiens, UniProt Q14191); experiment: Gel-based DNA unwinding assay, full length WRN; format: biochemical
[18] = target: T1, BLM; experiment: ssDNA-dependent ATPase activity of BLM; format: biochemical
[19] = system: WRN^+ and WRN^− cells; experiment: Aphidicolin sensitization of WRN+ and WRN− fibroblasts; format: cell-based, human
[20] = target: BLM^full-length (Homo sapiens, UniProt P54132); experiment: Gel-based DNA unwinding assay, forked duplex, full-length BLM; format: biochemical
BLM^full-length, sequence (P54132 whole entry): as the sequence (P54132 whole entry) above

[21] = system: PSNG13 cells; experiment: Clonogenic survival, sensitization to aphidicolin, PSNG13; format: cell-based, human
Outline: as §1

[22] = target: BLM^636–1298 (Homo sapiens, UniProt P54132); experiment: Fluorescence-quenching qHTS assay of BLM DNA unwinding; format: biochemical
BLM^636–1298, sequence (P54132 636-1298): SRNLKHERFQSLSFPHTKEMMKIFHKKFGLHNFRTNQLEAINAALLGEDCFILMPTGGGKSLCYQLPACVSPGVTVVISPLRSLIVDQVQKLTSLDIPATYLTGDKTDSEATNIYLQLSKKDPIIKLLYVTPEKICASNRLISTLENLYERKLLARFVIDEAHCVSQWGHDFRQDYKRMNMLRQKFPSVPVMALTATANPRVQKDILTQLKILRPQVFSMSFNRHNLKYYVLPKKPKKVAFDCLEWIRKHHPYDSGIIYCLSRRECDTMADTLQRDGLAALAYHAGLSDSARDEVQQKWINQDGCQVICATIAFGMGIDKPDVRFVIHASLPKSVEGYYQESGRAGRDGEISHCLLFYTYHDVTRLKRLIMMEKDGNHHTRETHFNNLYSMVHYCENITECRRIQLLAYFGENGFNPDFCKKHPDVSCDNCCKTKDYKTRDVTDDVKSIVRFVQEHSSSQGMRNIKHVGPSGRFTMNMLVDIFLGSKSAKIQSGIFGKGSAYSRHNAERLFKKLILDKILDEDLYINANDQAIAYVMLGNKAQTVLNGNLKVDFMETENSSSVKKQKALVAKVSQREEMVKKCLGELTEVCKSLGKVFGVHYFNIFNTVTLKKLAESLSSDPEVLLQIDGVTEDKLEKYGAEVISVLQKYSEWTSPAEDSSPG
Outline: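 Quenched-fluorescence unwinding screen used bacterially expressed truncated BLM (residues 636–1298). The forked duplex substrate carries tetramethylrhodamine at the 3' end of one strand and Black Hole Quencher-2 at the 5' end of the complement. ATP-dependent unwinding raises fluorescence. Inhibition is the signal loss relative to DMSO-only controls, run as dose-response (qHTS).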

[23] = target: T1, BLM; experiment: Traditional helicase assay, radiolabeled forked duplex, PAGE; format: biochemical
Outline: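 Substrate was gel-purified and dialysed, and its concentration was set by scintillation counting. Reactions held at most 1% DMSO. Unwinding to ssDNA was resolved by PAGE and expressed as percent unwinding against untreated (0%) and heat-denatured (100%) controls. IC50 came from nonlinear regression.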

With `O=C(Nc1ccc(F)c(C(F)(F)F)c1)Nc1nnc(-c2ccncc2)s1` [ML216] the “effect on cell proliferation” value [1] was “inhibitor of the proliferation of PSNF5 cells”, the γ-H2AX focus formation [2] was “statistically significant reduction” and the γ-H2AX focus formation [3] was “no significant effect”. For the same compound, the “effect on DNA binding by BLM (EMSA)” value [4] was “displacement of either ssDNA or forked duplex DNA from a complex with BLM”, the “inhibition of proliferation, WRN^+ versus WRN^− cells” value [5] was “equally well” and the IC50 [6] was > 50 µM. For the same compound, the “inhibition of helicase activity” value ([6]; at 50 µM) was “only very modest inhibition”, the “frequency of sister chromatid exchanges (SCEs)” value [7] was “not in PSNG13 cells” and the IC50 [8] was 12.6 µM. The “cell cycle arrest in G1/S or G2/M” value [9] was “did not cause cell cycle arrest”, the “phosphorylation of ATM or ATR targets, including CHK1 and CHK2” value [9] was “did not appear to cause phosphorylation” and the “frequency of sister chromatid exchanges (SCEs)” value [10] was “statistically significant increase”. For the same compound, the “frequency of SCEs, short exposure” value ([10]; present only during the last 8 hours) was “statistically significant increase in the frequency of SCEs”, the “effect on cell proliferation” value [11] was “not of PSNG13 cells” and the IC50 [12] was > 50 µM. For the same compound, the “inhibition of helicase activity” value ([12]; at 50 µM) was “only very modest inhibition”, the “inhibition of BLM's G-quadruplex disrupting activity” value [13] was “only very modest inhibition” and the “inhibition of disruption of the D-loop substrate” value ([13]; 50 µM) was “only at high concentrations”. For the same compound, the “inhibition of disruption of the Holliday junction substrate” value ([13]; 50 µM) was “only at high concentrations”, the sensitivity to aphidicolin [14] was “increased the sensitivity” and the “effect on DNA binding by BLM (fluorescence polarization)” value [15] was “inhibits the ability of BLM to bind DNA”. The IC50 [16] was > 50 µM, the “inhibition of helicase activity” value ([16]; at 50 µM) was “only very modest inhibition” and the “sensitivity of full length WRN versus WRN^500–946 (based on IC50 values)” value [17] was 2.5 fold. The “mode of inhibition of ATPase activity with respect to ATP” value [18] was “non-competitive”, the “sensitization to aphidicolin, WRN^+ versus WRN^− cells” value [19] was “similarly sensitized both cell types” and the “sensitivity of BLM versus WRN (based on IC50 values)” value [20] was 1.7 fold. The sensitivity to aphidicolin [21] was “no sensitizing effect”.
In the case of `O=C(Nc1ccc(Cl)c(Cl)c1)Nc1nnc(-c2ccncc2)s1` [MLS000559245], the “activity in fluorescence-based screening assay” value [22] is reported as “showed activity” and the “activity in radioactivity-based helicase assay” value [23] is reported as “showed activity”.
